Ecoli tolC = growth inhibitors of E. coli BW25113 tolC mutant; 2.2% of 65,000 active; OD615; growth inhibition, % at 10 µM (by protocol);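 active means growth inhibition at or above a cutoff equal to the mean over every tested compound plus 3 SD, cut at about 60% in these data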;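 further: growth measured after 20 h incubation at 37 °C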
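Test system – E. coli BW25113 ΔtolC::kan, tolC deletion mutant strain · Detection – OD at 615 nm · Buffer or medium – LB with kanamycin 50 µg/mL · Times – 20 h compound exposure of bacteria at 37 °C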
E coli WT exp = E. coli BW25113 growth inhibition, expanded screen; OD600 absorbance; growth inhibition, % at 100 µM; 0.15% of 98,000 active;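 active means growth inhibition above about 50% at one test dose, limit read from the data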;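 further: growth measured after 20 h incubation at 37 °C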
CYP2C19 activ = activators of human cytochrome P450 2C19; activation factor at 5 µM; P33261; recombinant CYP2C19, luciferin-H EGE luminescence; stronger effect = higher value; 0 = fully inhibited enzyme, 1 = untreated enzyme; 96,000 tested, under 10 active; AID 1025;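 active means activation factor of at least 2 at 5 µM in the primary screen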;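 further: 0 = wells with 2.5 mM tranylcypromine and 1 = vehicle-only wells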
Target sequence (P33261 whole entry, looked up): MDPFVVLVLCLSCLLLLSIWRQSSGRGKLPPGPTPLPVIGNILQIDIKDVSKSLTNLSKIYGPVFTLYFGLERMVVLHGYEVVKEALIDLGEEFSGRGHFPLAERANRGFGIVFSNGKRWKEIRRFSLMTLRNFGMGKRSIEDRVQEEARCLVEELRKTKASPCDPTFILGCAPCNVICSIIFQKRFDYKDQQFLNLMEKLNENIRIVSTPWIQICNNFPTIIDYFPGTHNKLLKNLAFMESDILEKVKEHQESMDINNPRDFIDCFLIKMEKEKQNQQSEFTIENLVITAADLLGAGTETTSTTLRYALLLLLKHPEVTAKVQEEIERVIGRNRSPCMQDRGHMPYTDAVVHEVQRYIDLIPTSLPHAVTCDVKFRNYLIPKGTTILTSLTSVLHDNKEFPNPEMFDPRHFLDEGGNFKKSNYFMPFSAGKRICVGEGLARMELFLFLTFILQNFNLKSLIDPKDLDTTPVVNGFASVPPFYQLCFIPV
CYP2C19 inhib = inhibitors of human CYP2C19 | P33261 | inhibition, % at 5 µM | 21% of 96,000 active | CYP2C19 Supersomes, luciferin-H EGE luminescence, 30 min;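 active means CYP2C19 inhibition above a set limit at 5 µM in the primary screen, cut at about 50% in these data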;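 further: plate controls were negative control wells for no effect and 2.5 mM tranylcypromine positive control for full effect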
CYP2C9 activ = CYP2C9 (human) activation | P11712 | activation factor at 5 µM | recombinant CYP2C9, luciferin-H conversion, luminescence; stronger effect = higher value; factor 1 = untreated enzyme, 0 = blocked | 1.4% of 96,000 active;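 active means activation factor of 2 or more for CYP2C9 at a 5 µM dose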;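 further: 0 = sulfaphenazole-blocked wells and 1 = vehicle-only wells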
CYP2C9 inh = blocks human cytochrome P450 2C9 | P11712 | CYP2C9 Supersomes, luciferin-H conversion, luminescence | inhibition, % at 5 µM | 20% of 96,000 active | AID 777;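 active means blocking of liver enzyme CYP2C9 beyond about 50% at 5 µM, limit read from the data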
* hit, by the source's call; . = not tested or not shown. Sampled rows, rich in hits. Any-hit rate of the full collection: about 29%.

SMILES | Ecoli tolC | E coli WT exp | CYP2C19 activ | CYP2C19 inhib | CYP2C9 activ | CYP2C9 inh
CC1CCN(c2c(NCc3ccc(C(=O)NCc4cccnc4)cc3)c(=O)c2=O)CC1 | -7.5 | -1.0 | 1 | -2.5 | 0.8 | 16.4
CC(C)(C)C(=O)/C=C/Nc1ccccc1O | . | 8.0 | 1 | -0.3 | 1 | -1.5
COC(=O)c1cc(OC)c(OC)cc1NC(=O)CSc1nnnn1Cc1ccccc1 | 12.4 | -13.0 | 0.3 | 74.8* | 0.2 | 81.8*
Cc1onc(-c2ccccc2)c1C(=O)NCCc1ccc(S(N)(=O)=O)cc1 | . | -6.0 | 0.9 | 5.6 | 1 | -1.5
COC(=O)COc1ccc(S(=O)(=O)N2CCc3ccccc3C2)cc1C | . | -7.0 | 0.2 | 79.3* | 2.1* | -109.0
O=C(c1ccc(O)cc1)c1ccc(Cl)cc1 | 24.5 | 20.0 | 0.6 | 41.0 | 1 | -4.6
COc1cc(-c2c(C#N)c(N)nc(SCc3ccncc3)c2C#N)cc(OC)c1OC | 21.5 | -12.0 | 0 | 100.0* | 0 | 100.4*
N#CC1=C(N)NC(SCc2ccc(Cl)cc2)=C(C#N)C12CCCCC2 | 7.1 | -5.0 | 0 | 100.0* | 0 | 100.1*
COC(=O)c1ccccc1NC(=O)c1cccc(NC(=O)c2ccc(Br)o2)c1C | 19.3 | -11.0 | 0.6 | 35.1 | 0.9 | 14.2
Cc1[nH]c(=O)cc2ccccc12 | -6.8 | 5.0 | 1 | 4.9 | 1.1 | -12.2
CC1(C)CC(=O)C2=C(C1)NC(=O)CC2C(=O)NCc1ccc(F)cc1 (stereo not given) | -22.1 | -1.0 | 0.9 | 5.2 | 1.1 | -9.4
CC1CCCN(C(=O)Cn2nnc(-c3cccnc3)n2)C1 (stereo not given) | -24.8 | 6.0 | 0.5 | 48.1 | 1.1 | -14.0
COc1ccc(N(C)C(=O)CCS(=O)(=O)c2cccc3nonc23)c(OC)c1 | 11.6 | -12.0 | 0.4 | 63.7* | 0.9 | 8.8
CCCCn1c(SCC(=O)NCc2ccccc2)nc2ccc(N3CCOCC3)cc2c1=O | 7.2 | -6.0 | 0.7 | 33.9 | 0.3 | 74.5*
C=CCn1c(=O)c(C(=O)Nc2ccccc2OC)c(O)c2ccccc21 | -7.1 | . | 1 | -2.1 | 0.9 | 5.8
Cc1cc(Br)cn2ccnc12 | . | 7.0 | 1.1 | -13.5 | 1.2 | -18.3
COc1cccc(-c2nnc(SCC(=O)N3CCOCC3)o2)c1 | 11.1 | 3.0 | 1.1 | -9.3 | 0.9 | 9.8
CCCCS(=O)(=O)NC1=NCN(C2CCN(Cc3ccccc3)CC2)CN1 | -14.0 | . | . | . | . | .
Cc1nc(N2CCN(c3ccccc3)CC2)c2c3c(sc2n1)CCC3 | 34.0 | . | 0.1 | 94.9* | 0.1 | 94.2*
Cn1c(N2CCCC2)nc2c1c(=O)n(Cc1cccc(F)c1)c(=O)n2C | 9.8 | -3.0 | 1 | 1.5 | 0.2 | 80.9*
O=C(CSc1nnc(-c2ccncc2)n1C1CCCCC1)Nc1cccc(O)c1 | -8.4 | 6.0 | 0.5 | 45.4 | 0.5 | 45.9
CC(=O)c1ccc(-n2nncc2C)cc1 | -7.1 | -2.0 | 1 | -2.8 | 0.9 | 11.4
N#CC(c1ccc(Cl)cc1)c1ccc(Cl)nn1 (stereo not given) | . | 4.0 | 0.5 | 53.0* | 0.9 | 5.0
Cc1ccc(C(=O)c2cc3c(cc2N)OCCO3)cc1 | 13.0 | 6.0 | 0.3 | 67.0* | 0.3 | 67.9*
O=C(NCc1ccco1)c1ccc2c(c1)N(Cc1ccccc1)C(=O)CS2 | . | -14.0 | 0.7 | 34.8 | 0.2 | 78.2*
SMILES | Ecoli tolC | E coli WT exp | CYP2C19 activ | CYP2C19 inhib | CYP2C9 activ | CYP2C9 inh
c1ccc(CSc2nnnn2-c2ccc3c(c2)OCCO3)nc1 | 4.9 | 1.0 | 0.1 | 89.7* | 0.6 | 41.0
O=C(NN=C1CCCC1)C(=O)Nc1cccc(C(F)(F)F)c1 | . | -7.0 | 1 | 3.4 | 1.2 | -22.3
COC(=O)c1ccc(CSc2ncnc3c2sc2nc(N4CCOCC4)c4c(c23)CCCC4)o1 | 3.0 | . | . | . | . | .
CC(C)(C)NS(=O)(=O)c1ccc(CCC(=O)N2CCCCC2)cc1 | 6.0 | 2.0 | 0.4 | 60.7* | 0.6 | 39.4
CCOC(=O)c1cnc(-n2nc(C)cc2C)nc1NCCc1ccccc1 | 100.0* | 2.0 | 0.2 | 83.1* | 0.1 | 91.7*
O=C1/C(=C/c2ccc(N3CCOCC3)o2)SC(=Nc2ccccc2)N1CCc1c[nH]c2ccccc12 | . | -13.0 | 0.7 | 25.8 | 0.4 | 63.1*
CCOC(=O)Cc1nnc(NC(=O)COc2ccc(OC)cc2)s1 | . | -6.0 | 1 | 0.1 | 0.4 | 60.8*
Cc1oc(-c2ccccc2)cc1C(=O)Nc1cccc2ccccc12 | . | -10.0 | 0.9 | 11.1 | 1.9 | -88.3
COc1ccc(C)cc1NC(=O)NCCC1=CCCCC1 | 54.7 | 1.0 | 0.2 | 83.0* | 1 | 2.2
CN(C)/C=N/c1ncc(C(=O)c2ccc3ccccc3c2)s1 | . | 12.0 | 0.5 | 53.2* | 2.3* | -127.9
CCOc1ccc(N2CC(C(=O)N3CCc4ccccc4C3)CC2=O)cc1 (stereo not given) | . | 0.0 | 1.1 | -5.9 | 0.5 | 46.8
O=S(=O)(Nc1ncnc2c1oc1ccccc12)c1ccc(Cl)s1 | 7.9 | . | 0.4 | 61.1* | 0.1 | 92.3*
CC1=CC(C)(C)N(C(=O)CSc2nnc(N)s2)c2c(C)cc(C)cc21 | . | 1.0 | 0.4 | 59.7* | 0.5 | 50.3*
COc1cccc(C(=O)/C=C/c2ccc(SC)cc2)c1 | . | -13.0 | 0.1 | 92.2* | 0.6 | 39.7
O=C(COC(=O)c1cccc(S(=O)(=O)N2CCN(c3ccccc3)CC2)c1)NCc1ccco1 | -20.1 | -9.0 | 0.2 | 77.9* | 0.6 | 44.0
O=S(=O)(Nc1ccc(-c2nc3ccccc3o2)cc1)c1ccccc1 | 93.1* | 0.0 | 0.2 | 79.9* | 0 | 96.8*
Cc1ccc(SC(C)C(=O)Nc2ncn[nH]2)cc1 (stereo not given) | -3.8 | 5.0 | 0.8 | 24.6 | 0.7 | 28.3
CC(C)C1S/C(=N/N=C/c2cccs2)NC1=O (stereo not given) | . | -14.0 | 0.9 | 6.3 | 0.8 | 20.6
Cc1ccc(C)c(-c2nc3ccc(N)cc3[nH]2)c1 | -10.8 | 6.0 | 0.5 | 47.2 | 0.8 | 16.8
Cc1c(C(=O)NC(C)CN2CCCCC2)oc2ccccc12 (stereo not given) | -11.5 | 5.0 | 1 | 3.0 | 1 | -2.5
CCOc1cc(-c2nn3cnnc3s2)cc(OCC)c1OCC | -1.3 | 0.0 | 0.7 | 30.7 | 0.9 | 11.7
Cc1ccc(S(=O)(=O)Cn2nnnc2CN(Cc2ccco2)CC2CCCO2)cc1 (stereo not given) | 0.8 | 7.0 | 0.2 | 84.4* | 0.1 | 91.2*
O=C1CC(C(=O)O)S/C(=N\NC(=O)c2ccccc2)N1 (stereo not given) | . | 4.0 | 1 | 2.1 | 1 | 2.9

Screening results from PubChem BioAssay.
